Assay results taken from ChEMBL document CHEMBL5247577, “Improved Selective Class I HDAC and Novel Selective HDAC3 Inhibitors: Beyond Hydroxamic Acids and Benzamides” (ACS Med Chem Lett, 2019).

Legend:
Histone deacetylase = assay: Inhibition of HDAC in human HeLa cells using FLUOR DE LYS-SIRT1 as fluorogenic substrate incubated for 4 hrs by spectrophotometer based analysis; format: cell-based
Histone deacetylase 1 = Histone deacetylase 1 (Homo sapiens, UniProt Q13547); assay: Inhibition of human recombinant his tagged HDAC1 expressed in baculovirus expression system using FLUOR DE LYS-SIRT1 as fluorogenic substrate preincubated for 10 mins followed by substrate addition and measured after 1 hr by spectrophotometer based analysis
Histone deacetylase 1, sequence (Q13547 whole entry): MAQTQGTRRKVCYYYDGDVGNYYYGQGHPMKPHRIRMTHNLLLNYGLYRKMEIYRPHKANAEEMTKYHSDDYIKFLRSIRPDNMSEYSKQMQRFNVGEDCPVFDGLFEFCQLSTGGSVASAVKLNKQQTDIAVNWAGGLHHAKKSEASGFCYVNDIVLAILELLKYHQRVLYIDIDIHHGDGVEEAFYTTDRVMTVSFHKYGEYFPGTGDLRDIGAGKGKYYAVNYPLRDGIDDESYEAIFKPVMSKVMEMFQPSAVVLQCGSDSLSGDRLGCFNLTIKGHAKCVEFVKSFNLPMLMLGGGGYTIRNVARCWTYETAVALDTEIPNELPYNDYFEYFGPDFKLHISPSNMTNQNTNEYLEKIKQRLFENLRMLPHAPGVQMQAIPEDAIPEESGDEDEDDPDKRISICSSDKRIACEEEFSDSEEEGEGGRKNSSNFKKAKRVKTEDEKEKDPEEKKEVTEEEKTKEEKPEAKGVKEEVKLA

Histone deacetylase 2 = Histone deacetylase 2 (Homo sapiens, UniProt Q92769); assay: Inhibition of human HDAC2
Histone deacetylase 2, sequence (Q92769 whole entry): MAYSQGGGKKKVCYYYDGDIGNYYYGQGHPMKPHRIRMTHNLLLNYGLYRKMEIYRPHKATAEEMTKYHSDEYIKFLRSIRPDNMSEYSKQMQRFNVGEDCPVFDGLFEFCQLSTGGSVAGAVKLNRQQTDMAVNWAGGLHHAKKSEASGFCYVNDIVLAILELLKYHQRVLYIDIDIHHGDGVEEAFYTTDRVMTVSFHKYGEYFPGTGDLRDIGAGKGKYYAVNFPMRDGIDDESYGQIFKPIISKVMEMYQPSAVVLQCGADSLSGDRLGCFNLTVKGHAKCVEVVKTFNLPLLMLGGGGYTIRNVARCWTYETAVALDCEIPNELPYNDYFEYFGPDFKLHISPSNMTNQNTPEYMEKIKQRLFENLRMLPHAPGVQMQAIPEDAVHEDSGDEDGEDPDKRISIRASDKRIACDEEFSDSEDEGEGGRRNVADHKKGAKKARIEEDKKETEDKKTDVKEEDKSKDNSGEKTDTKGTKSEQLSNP

Histone deacetylase 3 = Histone deacetylase 3 (Homo sapiens, UniProt O15379); assay: Inhibition of human HDAC3 expressed in baculovirus infected insect cells using FLUOR DE LYS-SIRT1 as fluorogenic substrate preincubated for 10 mins followed by substrate addition and measured after 1 hr by spectrophotometer based analysis
Histone deacetylase 3, sequence (O15379 whole entry): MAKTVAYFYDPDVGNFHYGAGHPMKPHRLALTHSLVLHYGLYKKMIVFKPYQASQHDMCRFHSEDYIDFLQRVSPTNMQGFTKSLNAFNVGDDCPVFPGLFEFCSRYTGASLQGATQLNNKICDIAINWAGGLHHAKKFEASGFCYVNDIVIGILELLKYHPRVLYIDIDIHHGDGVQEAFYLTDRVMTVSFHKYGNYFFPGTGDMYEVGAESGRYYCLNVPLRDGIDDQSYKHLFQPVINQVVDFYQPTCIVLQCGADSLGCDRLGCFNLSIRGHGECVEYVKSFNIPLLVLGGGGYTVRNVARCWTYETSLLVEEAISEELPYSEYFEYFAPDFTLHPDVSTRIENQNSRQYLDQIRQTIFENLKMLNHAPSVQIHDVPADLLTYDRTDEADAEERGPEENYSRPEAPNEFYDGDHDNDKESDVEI

[1] = biological target: Voltage-gated inwardly rectifying potassium channel KCNH2 (Homo sapiens, UniProt Q12809); assay: Inhibition of hERG potassium channel incubated for 4 hrs by fluorescence polarization assay; format: toxicity
Voltage-gated inwardly rectifying potassium channel KCNH2, sequence (Q12809 whole entry): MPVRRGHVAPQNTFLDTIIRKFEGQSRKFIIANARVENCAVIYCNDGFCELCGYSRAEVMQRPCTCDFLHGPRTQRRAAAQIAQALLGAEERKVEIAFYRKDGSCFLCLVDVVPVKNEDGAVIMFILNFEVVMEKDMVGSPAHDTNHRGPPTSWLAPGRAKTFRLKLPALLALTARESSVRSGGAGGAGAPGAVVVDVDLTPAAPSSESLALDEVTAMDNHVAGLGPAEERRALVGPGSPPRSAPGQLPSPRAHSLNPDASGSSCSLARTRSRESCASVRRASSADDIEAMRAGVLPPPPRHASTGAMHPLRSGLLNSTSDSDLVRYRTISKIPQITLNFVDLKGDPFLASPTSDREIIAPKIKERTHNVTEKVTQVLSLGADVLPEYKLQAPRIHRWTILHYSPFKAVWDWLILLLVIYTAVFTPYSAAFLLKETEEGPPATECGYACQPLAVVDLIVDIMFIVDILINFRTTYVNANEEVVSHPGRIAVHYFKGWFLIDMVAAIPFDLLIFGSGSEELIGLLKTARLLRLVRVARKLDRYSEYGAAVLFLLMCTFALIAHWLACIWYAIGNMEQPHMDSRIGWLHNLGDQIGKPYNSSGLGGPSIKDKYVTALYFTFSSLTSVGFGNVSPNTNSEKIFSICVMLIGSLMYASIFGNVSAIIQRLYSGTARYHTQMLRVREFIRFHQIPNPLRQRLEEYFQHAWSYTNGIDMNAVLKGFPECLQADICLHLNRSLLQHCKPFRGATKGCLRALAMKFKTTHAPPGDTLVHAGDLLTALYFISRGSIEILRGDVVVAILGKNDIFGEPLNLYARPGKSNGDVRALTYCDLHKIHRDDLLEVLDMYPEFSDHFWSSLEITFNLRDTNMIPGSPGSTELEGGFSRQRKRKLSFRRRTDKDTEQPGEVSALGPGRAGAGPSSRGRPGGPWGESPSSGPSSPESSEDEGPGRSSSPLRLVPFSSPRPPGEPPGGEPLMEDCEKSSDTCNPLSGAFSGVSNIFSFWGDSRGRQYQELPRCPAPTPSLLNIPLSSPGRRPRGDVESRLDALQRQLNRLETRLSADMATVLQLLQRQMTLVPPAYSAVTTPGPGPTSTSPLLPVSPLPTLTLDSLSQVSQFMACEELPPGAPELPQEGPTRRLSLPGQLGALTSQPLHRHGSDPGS

[2] = AUC in NMRI mouse plasma at 5 to 20 mg/kg, po by LC/MS/MS analysis; format: ADME, organism-based; set-up: route po; details: NMRI, plasma, dose 5-20 mg/kg, read-out: AUC
Method in brief: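 Compound given orally as its tartrate salt at 20 mg/kg in mouse, 10 mg/kg in rat and 5 mg/kg in minipig.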

[3] = Metabolic stability in mouse plasma assessed as half life; format: ADME, cell-free
[4] = Metabolic stability in human plasma assessed as half life; format: ADME, cell-free
[5] = Metabolic stability in mouse hepatocyte assessed as half life; format: ADME, cell-based; details: hepatocytes
[6] = Metabolic stability in human hepatocyte assessed as half life; format: ADME, cell-based; details: hepatocytes

For CCC(=O)CCCCC[C@H](NC(=O)C(C)(C)N(C)C)c1ncc(-c2cc3ccccc3nc2OC)o1, the EC50 (Histone deacetylase) was 15 nM, the IC50 (Histone deacetylase 1) was 3.5 nM and the IC50 (Histone deacetylase 2) was < 3.5 nM. For the same compound, the IC50 (Histone deacetylase 3) was < 3.5 nM.
Work on CNC(=O)CCCCC[C@H](NC(=O)CCc1c[nH]c2ccccc12)c1ncc(-c2ccc(CN(C)C)cc2)[nH]1 yielded an IC50 (Histone deacetylase 1) of 1370 nM.
With CNC(=O)CCCCC[C@H](NC(=O)c1cncs1)c1ncc(-c2ccc3ccccc3c2)[nH]1 the IC50 (Histone deacetylase 1) was 325 nM.
With CCC(=O)CCCCC[C@H](NC(=O)C1CN(C)C1)c1ncc(-c2cc3ccccc3nc2OC)[nH]1 the IC50 [1] was 3000 nM and the AUC [2] was 0.9 µM·h.
In the case of CNC(=O)CCCCC[C@H](NC(=O)Cn1ccc2cc(C#N)ccc21)c1ncc(-c2ccc(CN(C)C)cc2)[nH]1, the half-life [3] is reported as > 4 h, the half-life [4] is reported as > 4 h and the half-life [5] is reported as > 4 h. The half-life [6] was > 4 h.
In the case of CCC(=O)CCCCC[C@H](NC(=O)C(=O)N1CCOCC1)c1ncc(-c2cc3ccccc3nc2OC)o1, the EC50 (Histone deacetylase) is reported as 610 nM, the IC50 (Histone deacetylase 1) is reported as 30.5 nM and the IC50 [1] is reported as > 30000 nM.
For CCC(=O)CCCCC[C@H](NC(=O)C12CCN(CC1)CC2)c1ncc(-c2cc3ccccc3nc2OC)o1, the EC50 (Histone deacetylase) was 43 nM, the IC50 (Histone deacetylase 1) was 1.6 nM and the IC50 (Histone deacetylase 2) was < 3.5 nM. For the same compound, the IC50 (Histone deacetylase 3) was < 3.5 nM and the IC50 [1] was 190 nM.
CCC(=O)CCCCC[C@H](NC(=O)C1(F)CN(C)C1)c1ncc(-c2cc3ccccc3nc2OC)o1 showed an EC50 (Histone deacetylase) of 430 nM, an IC50 (Histone deacetylase 1) of 17 nM and an IC50 [1] of 13600 nM.
CNC(=O)CCCCC[C@H](NC(=O)CCc1c[nH]c2ccccc12)c1ncc(-c2ccc(-n3cccn3)cc2)[nH]1 showed an IC50 (Histone deacetylase 1) of 860 nM.
CCC(=O)CCCCC[C@H](NC(=O)Cc1c(C)[nH]c2ccc(OC)cc12)c1ncc(-c2ccc3ccccc3c2)[nH]1 showed an EC50 (Histone deacetylase) of 44 nM and an IC50 (Histone deacetylase 1) of 3.2 nM.
With CCC(=O)CCCCC[C@H](NC(=O)Cc1c(C)[nH]c2ccc(OC)cc12)c1ncc(-c2ccc3ccccc3c2)o1 the EC50 (Histone deacetylase) was 412 nM and the IC50 (Histone deacetylase 1) was 19.6 nM.
With CCC(=O)CCCCC[C@H](NC(=O)C1CN(C)C1)c1ncc(-c2cc3ccccc3[nH]c2=O)o1 the EC50 (Histone deacetylase) was 94 nM, the IC50 (Histone deacetylase 1) was 2.1 nM and the IC50 [1] was > 30000 nM.
Compound CCC(=O)CCCCC[C@H](NC(=O)C1CN(C)C1)c1ncc(-c2ccc3ccccc3c2)[nH]1 has an EC50 (Histone deacetylase) of 125 nM and an IC50 (Histone deacetylase 1) of 1.5 nM.
CCC(=O)CCCCC[C@H](NC(=O)C1CN(C)C1)c1ncc(-c2ccc3ccccc3c2)o1 showed an EC50 (Histone deacetylase) of 873 nM and an IC50 (Histone deacetylase 1) of 12.2 nM.
Work on CNC(=O)CCCCC[C@H](NC(=O)c1cncs1)c1ncc(-c2ccc(CN(C)C)cc2)[nH]1 yielded an IC50 (Histone deacetylase 1) of 6070 nM.
With CCC(=O)CCCCC[C@H](NC(=O)C1CNC(=O)C1)c1ncc(-c2cc3ccccc3nc2OC)o1 (some centres not stated) the EC50 (Histone deacetylase) was 208 nM, the IC50 (Histone deacetylase 1) was 3.2 nM and the IC50 [1] was > 30000 nM.
In the case of CCC(=O)CCCCC[C@H](NC(=O)Cn1ccnn1)c1ncc(-c2cc3ccccc3nc2OC)o1, the EC50 (Histone deacetylase) is reported as 138 nM, the IC50 (Histone deacetylase 1) is reported as 3 nM and the IC50 [1] is reported as > 30000 nM.
